From ChEMBL document CHEMBL1156077, “Piperazinyl-glutamate-pyrimidines as potent P2Y12 antagonists for inhibition of platelet aggregation” (Bioorg Med Chem Lett, 2009) come the findings set out here.

Calls of active or inactive are those of the source. No cut-off for these calls is given here. Bounds are passed on as bounds.

Series [1] is described as follows: Selectivity for human P2Y12 receptor over P2Y13.
Series [2] is described as follows: Selectivity for human P2Y12 receptor over P2Y1.
Series [3] has as its target T1, P2Y purinoceptor 12 (Homo sapiens, UniProt Q9H244). The series can be described thus: Binding affinity at human recombinant P2Y12 receptor expressed in CHO cells by radioligand binding assay. The series is classed as cell-based. In a few lines: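 Washed membranes from CHO cells transfected with synthetic human P2Y12 gene. Compounds as 7-point threefold dilutions, triplicate, 1 h at room temperature. Nonspecific binding defined with 300 nM 2-MeSADP. Filtered, washed with ice-cold Tris pH 7.4. Single-site fit; IC50 converted to Ki by Cheng–Prusoff, geometric mean of n≥2.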

In series [4] the target is T1, P2Y purinoceptor 12. Nature of the series: Binding affinity at human recombinant P2Y12 receptor expressed in CHO cells by radioligand binding assay in presence of 0.4% human serum albumin. The series is classed as cell-based. The procedure, abridged: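 Membranes from CHO cells transfected with a synthetic human P2Y12 gene, with 0.4% human serum albumin added to the binding buffer (50 mM Tris, 100 mM NaCl, 1 mM EDTA). Seven-point threefold dilutions were run in triplicate, 1 h at room temperature, then filtered. Ki from IC50 by Cheng-Prusoff.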

Series [5] has as its target T1, P2Y purinoceptor 12. Nature of the series: Ratio of compound IC50 to AZD-6140 IC50 for P2Y12 receptor in human platelet rich plasma assessed as inhibition of ADP-induced platelet aggregation by light transmission aggregometry. The procedure, abridged:
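Human platelet-rich plasma was pre-incubated 5 min at 37 °C with compound across seven concentrations (10 down to 0.156). Aggregation was started with ADP (20, final) and followed by light transmission at 626 nm for 15 min at 37 °C. Duplicate concentration-response data were read at the 15-min end-point. IC50 was divided by the IC50 of AZD-6140 run on the same plate.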

A short description of series [6]: Volume of distribution at steady state in Sprague-Dawley rat at 2 mg/kg, iv and 5 mg/kg, po. To be noted: in vivo, read-out: Vdss. The series is classed as ADME, organism-based.
The subject of series [7] is Liver microsomes. Nature of the series: Metabolic stability in rat liver microsomes assessed as compound remaining. The series is classed as ADME, Microsome. The procedure, abridged: (§1)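 Compounds incubated 30 min with human or rat liver microsomes; percent of parent compound remaining measured.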
The nature of series [8]: Oral bioavailability in Sprague-Dawley rat at 5 mg/kg. The series is classed as ADME, organism-based. To be noted: in vivo.
Series [9] is described as follows: Effective half life in Sprague-Dawley rat at 2 mg/kg, iv and 5 mg/kg, po. The format is ADME, organism-based. Particulars: in vivo.
For another series, the target named is hERG (KCNH2) (Homo sapiens, UniProt Q12809). Nature of the series: Displacement of Cy3B-tagged N-desmethyl dofetilide from human ERG expressed in HEK cells at 10 uM after 120 mins. The series is classed as cell-based, HEK293. Particulars: HEK cells that express human ERG, probe Cy3B-tagged N-desmethyl dofetilide. The procedure, abridged:
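Fluorescence polarization competition assay with HEK-hERG membrane homogenates and Cy3B-tagged N-desmethyl dofetilide tracer. Compound tested at a single 10 µM concentration, 120 min incubation, end-point read for percent inhibition.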

Series [10] addresses T1, P2Y purinoceptor 12. The series can be described thus: Ratio of compound IC50 to thienopyrimidine IC50 for P2Y12 receptor in human platelet rich plasma assessed as inhibition of ADP-induced platelet aggregation by light transmission aggregometry. The procedure, abridged: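 Human platelet-rich plasma was pre-incubated 5 min at 37 °C with compound across seven concentrations (10 down to 0.156). Aggregation was started with ADP (20, final) and followed by light transmission at 626 nm for 15 min at 37 °C. Duplicate concentration-response data were read at the 15-min end-point. IC50 was divided by the IC50 of the thienopyrimidine reference run on the same plate.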

For series [11], the system named is Liver microsomes. The series can be described thus: Metabolic stability in human liver microsomes assessed as compound remaining. The format is ADME, Microsome. In a few lines:
as §1

Series [12] is described as follows: Clearance in Sprague-Dawley rat at 2 mg/kg, iv and 5 mg/kg, po. Particulars: in vivo. The series is classed as ADME, organism-based.
Another series has as its target CYP2C9 (Homo sapiens, UniProt P11712). The series can be described thus: Inhibition of CYP2C9 at 3 uM after 30 mins. The format is ADME. In a few lines: (§2)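 Each CYP isoform assayed separately at a single 3 µM compound concentration in duplicate, with at least one isoform-specific positive control inhibitor. Incubation 30 min at 37 °C; end-point measurement gives percent inhibition.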

The target in another series is CYP2D6 (Homo sapiens, UniProt P10635). Nature of the series: Inhibition of CYP2D6 at 3 uM after 30 mins. The series is classed as ADME. In a few lines:
as §2

In another series the target is T2, CYP1A2 (Homo sapiens, UniProt P05177).
T2 sequence (P05177 whole entry): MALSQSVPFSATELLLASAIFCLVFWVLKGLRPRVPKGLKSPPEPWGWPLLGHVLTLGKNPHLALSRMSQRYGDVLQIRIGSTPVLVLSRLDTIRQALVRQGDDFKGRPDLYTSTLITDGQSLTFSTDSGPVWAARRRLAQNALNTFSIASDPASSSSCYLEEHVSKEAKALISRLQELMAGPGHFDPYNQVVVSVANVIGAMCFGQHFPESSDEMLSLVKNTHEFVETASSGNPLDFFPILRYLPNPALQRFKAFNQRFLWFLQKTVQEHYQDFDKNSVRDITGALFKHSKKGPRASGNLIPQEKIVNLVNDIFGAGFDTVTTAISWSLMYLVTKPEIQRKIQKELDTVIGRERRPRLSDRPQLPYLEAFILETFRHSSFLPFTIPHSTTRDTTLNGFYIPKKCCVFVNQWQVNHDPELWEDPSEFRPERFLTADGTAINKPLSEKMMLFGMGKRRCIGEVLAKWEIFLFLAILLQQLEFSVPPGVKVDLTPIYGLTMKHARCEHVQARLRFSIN
Nature of the series: Inhibition of CYP1A2 at 3 uM after 30 mins. The series is classed as ADME. In a few lines: as §2

A further series has as its target CYP3A4 (Homo sapiens, UniProt P08684). The series can be described thus: Inhibition of CYP3A4 at 3 uM after 30 mins. The series is classed as ADME. In a few lines: as §2

CYP2D6, sequence (P10635 whole entry): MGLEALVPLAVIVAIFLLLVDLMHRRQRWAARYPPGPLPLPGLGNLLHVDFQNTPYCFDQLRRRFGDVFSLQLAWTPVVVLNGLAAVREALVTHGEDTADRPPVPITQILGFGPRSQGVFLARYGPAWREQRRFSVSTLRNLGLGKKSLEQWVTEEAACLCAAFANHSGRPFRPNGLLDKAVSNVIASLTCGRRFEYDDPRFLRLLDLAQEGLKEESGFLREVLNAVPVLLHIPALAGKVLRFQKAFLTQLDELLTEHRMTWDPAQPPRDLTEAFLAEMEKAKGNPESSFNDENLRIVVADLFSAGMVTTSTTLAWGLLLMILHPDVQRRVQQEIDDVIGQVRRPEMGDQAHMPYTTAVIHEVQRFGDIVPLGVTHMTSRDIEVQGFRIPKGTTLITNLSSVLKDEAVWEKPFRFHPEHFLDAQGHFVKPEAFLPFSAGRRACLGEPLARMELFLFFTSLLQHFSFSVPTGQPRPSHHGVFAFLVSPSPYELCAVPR
CYP2C9, sequence (P11712 whole entry, canonical isoform): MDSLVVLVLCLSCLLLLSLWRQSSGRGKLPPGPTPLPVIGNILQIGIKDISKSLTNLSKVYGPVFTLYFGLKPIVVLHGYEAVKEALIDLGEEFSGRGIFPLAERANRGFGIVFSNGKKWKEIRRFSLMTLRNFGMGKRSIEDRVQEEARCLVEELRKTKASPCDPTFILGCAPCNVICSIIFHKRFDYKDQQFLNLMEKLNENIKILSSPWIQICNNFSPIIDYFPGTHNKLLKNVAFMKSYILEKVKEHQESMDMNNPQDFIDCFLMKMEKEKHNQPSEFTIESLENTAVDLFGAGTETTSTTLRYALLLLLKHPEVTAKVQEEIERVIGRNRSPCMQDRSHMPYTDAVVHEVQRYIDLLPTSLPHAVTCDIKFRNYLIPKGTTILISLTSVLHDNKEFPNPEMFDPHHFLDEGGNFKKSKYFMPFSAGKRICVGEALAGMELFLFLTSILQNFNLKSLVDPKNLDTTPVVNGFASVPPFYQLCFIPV
hERG (KCNH2), sequence (Q12809 whole entry): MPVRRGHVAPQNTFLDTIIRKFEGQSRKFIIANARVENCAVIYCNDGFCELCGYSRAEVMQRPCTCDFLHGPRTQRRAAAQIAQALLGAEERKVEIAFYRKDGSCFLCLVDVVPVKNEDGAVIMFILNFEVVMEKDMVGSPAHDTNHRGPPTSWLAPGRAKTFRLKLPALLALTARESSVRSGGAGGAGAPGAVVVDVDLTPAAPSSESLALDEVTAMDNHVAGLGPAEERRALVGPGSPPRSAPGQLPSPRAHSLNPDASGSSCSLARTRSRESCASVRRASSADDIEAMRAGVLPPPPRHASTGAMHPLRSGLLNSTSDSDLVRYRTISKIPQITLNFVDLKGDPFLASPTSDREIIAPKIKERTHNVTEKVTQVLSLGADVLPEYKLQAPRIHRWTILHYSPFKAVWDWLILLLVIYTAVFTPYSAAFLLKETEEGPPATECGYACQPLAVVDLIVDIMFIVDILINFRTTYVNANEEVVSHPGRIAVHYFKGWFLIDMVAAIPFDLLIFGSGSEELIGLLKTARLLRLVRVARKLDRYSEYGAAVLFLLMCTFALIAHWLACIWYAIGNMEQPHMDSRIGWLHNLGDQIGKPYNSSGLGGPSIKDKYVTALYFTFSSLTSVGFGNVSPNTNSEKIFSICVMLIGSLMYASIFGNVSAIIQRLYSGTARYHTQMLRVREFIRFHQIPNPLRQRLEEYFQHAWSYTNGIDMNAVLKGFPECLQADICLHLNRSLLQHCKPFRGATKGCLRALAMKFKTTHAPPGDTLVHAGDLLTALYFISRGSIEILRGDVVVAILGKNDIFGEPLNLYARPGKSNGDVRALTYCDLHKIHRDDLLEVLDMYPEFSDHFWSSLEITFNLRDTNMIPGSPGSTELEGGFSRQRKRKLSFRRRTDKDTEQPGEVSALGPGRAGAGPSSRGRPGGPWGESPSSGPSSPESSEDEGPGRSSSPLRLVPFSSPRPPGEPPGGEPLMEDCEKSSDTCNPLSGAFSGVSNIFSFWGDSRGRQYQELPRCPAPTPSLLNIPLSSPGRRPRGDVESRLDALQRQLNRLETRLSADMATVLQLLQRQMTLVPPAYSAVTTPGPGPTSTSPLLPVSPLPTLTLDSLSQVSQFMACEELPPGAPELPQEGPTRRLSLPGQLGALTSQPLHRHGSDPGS
CYP3A4, sequence (P08684 whole entry): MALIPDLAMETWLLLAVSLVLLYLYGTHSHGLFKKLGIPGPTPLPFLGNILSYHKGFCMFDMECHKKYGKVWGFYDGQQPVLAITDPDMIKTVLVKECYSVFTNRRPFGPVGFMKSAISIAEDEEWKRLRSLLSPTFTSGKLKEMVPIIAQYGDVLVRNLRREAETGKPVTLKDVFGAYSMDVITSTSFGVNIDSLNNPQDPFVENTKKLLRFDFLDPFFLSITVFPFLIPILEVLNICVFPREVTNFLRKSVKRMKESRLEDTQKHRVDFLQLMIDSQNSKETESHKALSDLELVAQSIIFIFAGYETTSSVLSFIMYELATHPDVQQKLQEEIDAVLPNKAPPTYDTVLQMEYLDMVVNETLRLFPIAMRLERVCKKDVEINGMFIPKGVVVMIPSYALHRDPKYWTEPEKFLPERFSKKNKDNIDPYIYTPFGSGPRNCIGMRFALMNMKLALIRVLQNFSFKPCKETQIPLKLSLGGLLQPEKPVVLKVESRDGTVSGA
T1 sequence (Q9H244 whole entry): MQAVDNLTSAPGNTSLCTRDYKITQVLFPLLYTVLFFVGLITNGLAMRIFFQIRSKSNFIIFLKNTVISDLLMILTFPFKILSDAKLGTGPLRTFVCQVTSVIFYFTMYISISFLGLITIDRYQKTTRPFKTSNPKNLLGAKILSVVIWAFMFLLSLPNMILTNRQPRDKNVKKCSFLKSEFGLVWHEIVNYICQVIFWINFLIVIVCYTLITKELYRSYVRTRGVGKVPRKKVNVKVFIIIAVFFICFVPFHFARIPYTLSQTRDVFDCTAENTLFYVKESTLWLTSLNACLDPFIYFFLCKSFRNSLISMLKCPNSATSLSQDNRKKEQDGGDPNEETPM

`CCCCCOC(=O)N1CCN(C(=O)[C@H](CCC(=O)O)NC(=O)c2cc(SC3CCCC3)nc(-c3ccccc3)n2)CC1`: the fold change (FC) in series [1] and in [2] was greater than 340 each time. In addition, the Ki at P2Y purinoceptor 12 [3] was 17 nM. The result at P2Y purinoceptor 12 [4] was inactive.
With `CCCCCOC(=O)N1CCN(C(=O)[C@H](CCC(=O)O)NC(=O)c2cc(SCC(F)(F)F)nc(-c3ccccc3)n2)CC1`, the fold change (FC) in series [1] and in [2] was greater than 340 throughout. The Ki at P2Y purinoceptor 12 [3] turned out to be 22 nM. On P2Y purinoceptor 12 [4], the result was inactive.
Consider `CCCCCOC(=O)N1CCN(C(=O)[C@H](CCC(=O)O)NC(=O)c2cc(SCCO)nc(-c3ccccc3)n2)CC1`, for which the fold change (FC) in [1] and in series [2] was greater than 340 each time. In addition, the Ki on P2Y purinoceptor 12 [3] was 4.5 nM. Moreover, the outcome at P2Y purinoceptor 12 [4] was inactive.
As for `CCCCCOC(=O)N1CCN(C(=O)[C@H](CCC(=O)O)NC(=O)c2cc(SC3CCCCC3)nc(-c3ccccc3)n2)CC1`, the fold change (FC) in series [1] and in series [2] was greater than 340 each time. In addition, at P2Y purinoceptor 12 [3], the inhibition constant (Ki) turned out to be 70 nM. Further, the result on P2Y purinoceptor 12 [4] was inactive.
Take `CCCCOC(=O)N1CCN(C(=O)[C@H](CCC(=O)O)NC(=O)c2cc(N3CCC(C(=O)NCC)CC3)nc(-c3ccccc3)n2)CC1`: the results for the Ratio IC50 at P2Y purinoceptor 12 [5] and at P2Y purinoceptor 12 [10] were 0.6 and 0.1, respectively. Also, the Vd in series [6] was 0.3 L/kg. Besides, the fold change (FC) in series [1] and in [2] was greater than 340 in each case. Besides, the Stability with Liver microsomes [7] and in the series with Liver microsomes [11] was greater than 80% each time. The molecule also returned a bioavailability in series [8] of 7%. In addition, the half-life in [9] amounted to 6 min. At hERG (KCNH2), the inhibition at 2 h, 10 µM is less than 25%. In series [12], this molecule had a clearance of 16 mL/min/kg. Also, the inhibition at 0.5 h, 3 µM against CYP2C9, against CYP2D6, at CYP1A2 and at CYP3A4 was less than 25% throughout. Also, the inhibition constant (Ki) at P2Y purinoceptor 12 [3] was determined as 0.38 nM.
Take `CCCCCOC(=O)N1CCN(C(=O)[C@H](CCC(=O)O)NC(=O)c2cc(N3CCC(COC)CC3)nc(-c3ccccc3)n2)CC1`: the values for the Ratio IC50 at P2Y purinoceptor 12 [5] and on P2Y purinoceptor 12 [10] were 2.8 and 0.4, respectively. In addition, the Vd in series [6] turned out to be 1.1 L/kg. In addition, the fold change (FC) in series [1] and in series [2] was greater than 340 in each case. For the same molecule, the Stability in the series with Liver microsomes [7] and in the series on Liver microsomes [11] was greater than 80% in each case. The molecule further displayed a bioavailability in series [8] of 61%. This molecule gave a half-life in series [9] of 54 min. Besides, the inhibition at 2 h, 10 µM at hERG (KCNH2) is less than 25%. For the same molecule, the clearance in series [12] amounted to 14 mL/min/kg. Also, the inhibition at 0.5 h, 3 µM on CYP2C9, on CYP2D6, against CYP1A2 and on CYP3A4 was less than 25% in each case. Also, the Ki at P2Y purinoceptor 12 [3] turned out to be 8.4 nM.
As for `CCCCCOC(=O)N1CCN(C(=O)[C@H](CCC(=O)O)NC(=O)c2cc(SC(C)(C)C)nc(-c3ccccc3)n2)CC1`, the fold change (FC) in [1] and in series [2] was greater than 340 each time. On P2Y purinoceptor 12 [3], the Ki was determined as 42 nM. Moreover, the result on P2Y purinoceptor 12 [4] was inactive.
Regarding `CCCCCOC(=O)N1CCN(C(=O)[C@H](CCC(=O)O)NC(=O)c2cc(N3CCC(CN)CC3)nc(-c3ccccc3)n2)CC1`, the results for the Ratio IC50 at P2Y purinoceptor 12 [5] and at P2Y purinoceptor 12 [10] were 0.6 and 0.1, respectively. Further, the Vd in series [6] stood at 4.9 L/kg. For the same molecule, the fold change (FC) in [1] and in series [2] was greater than 340 in each case. Further, the Stability in the series on Liver microsomes [7] and in the series on Liver microsomes [11] was greater than 80% throughout. This molecule yielded a bioavailability in series [8] of 1%. Also, in series [9], the half-life turned out to be 102 min. The molecule further displayed an inhibition at 2 h, 10 µM at hERG (KCNH2) of less than 25%. For the same molecule, the clearance in series [12] turned out to be 33 mL/min/kg. Moreover, the inhibition at 0.5 h, 3 µM at CYP2C9, against CYP2D6, against CYP1A2 and against CYP3A4 was less than 25% throughout. For the same molecule, the Ki at P2Y purinoceptor 12 [3] amounted to 3 nM.
For `CCCCCOC(=O)N1CCN(C(=O)[C@H](CCC(=O)O)NC(=O)c2cc(N3CCC(C(=O)N(CC)CC)CC3)nc(-c3ccccc3)n2)CC1`, the Ratio IC50 at P2Y purinoceptor 12 [5] amounted to 0.6; at P2Y purinoceptor 12 [10], 0.1. Besides, in series [6], the Vd was found to be 0.21 L/kg. In addition, the fold change (FC) in series [1] and in series [2] was greater than 340 throughout. Besides, the Stability in the series with Liver microsomes [7] and in the series with Liver microsomes [11] was greater than 80% each time. The molecule also showed a bioavailability in series [8] of 38%. In series [9], the half-life is 24 min. The molecule also came in with an inhibition at 2 h, 10 µM on hERG (KCNH2) of less than 25%. The same molecule registered a clearance in series [12] of 6 mL/min/kg. In addition, the inhibition at 0.5 h, 3 µM at CYP2C9, at CYP2D6, against CYP1A2 and on CYP3A4 was less than 25% throughout. Besides, the Ki on P2Y purinoceptor 12 [3] was 1.5 nM.
